Reference: ChEMBL document CHEMBL3856201, “5,10b-Ethanophenanthridine amaryllidaceae alkaloids inspire the discovery of novel bicyclic ring systems with activity against drug resistant cancer cells” (2016)
Activity calls are given as the source filed them. The calls are words filed in the database; no cut-off is given here.

How the values were obtained:
[1] = Antiproliferative activity against human HeLa cells after 48 hrs by MTT assay; format: functional
Procedure, shortened: (§1)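 HeLa cells were cultured in DMEM + 10% FBS and MCF-7 cells in RPMI + 10% FBS, both at 37 °C under 5% CO2. Compounds were diluted from DMSO stocks and applied for 48 h. Viability was read by MTT relative to DMSO control. The value is the concentration reducing viability by 50%, ±SD from two independent experiments of 4 replicates each.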

[2] = Antiproliferative activity against human MCF7 cells after 48 hrs by MTT assay; format: functional; details: MCF7, 48 h; procedure, shortened: as §1
[3] = Antiproliferative activity against drug-sensitive human Hs683 cells after 48 to 96 hrs by MTT assay; format: functional; details: Hs 683
Procedure, shortened: (§2)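 MTT read-out. T98G and Hs683 cells were grown in DMEM with 10% FBS, glutamine, gentamicin and penicillin-streptomycin at 37 °C and 5% CO2. Compounds came from 100 or 50 mM DMSO stocks and were tested at 0.001–100 µM for 48–96 h. Controls were 0.1% DMSO (negative) and 1 µM phenyl arsine oxide (positive). The value is the mean concentration giving 50% viability loss; replicate number varied.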

[4] = Antiproliferative activity against drug-resistant human U373 cells after 48 to 96 hrs by MTT assay; format: functional, U-373MG ATCC; details: U373 MG
Procedure, shortened: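 Culture was RPMI with 10% heat-inactivated FBS plus glutamine and antibiotics for U373 cells. Compound exposure was 0.001–100 µM for 48–96 h, with 0.1% DMSO and 1 µM phenyl arsine oxide as controls. The MTT assay gave the average concentration cutting viability by 50%; replicate numbers varied.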

[5] = Antiproliferative activity against drug-resistant human U251 cells after 48 to 96 hrs by MTT assay; format: functional; details: U-251
Procedure, shortened: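 U251 cells were kept in 10% MEM with glutamine, gentamicin and penicillin-streptomycin at 37 °C and 5% CO2. After seeding they were grown 24–72 h and then given compounds at 0.001–100 µM (from 100 or 50 mM DMSO stocks) for 48–96 h. Viability was read by MTT. Vehicle control was 0.1% DMSO; 1 µM phenyl arsine oxide served as positive control. The result is the average 50%-viability-reducing concentration.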

[6] = Antiproliferative activity against drug-resistant human U87 cells after 48 to 96 hrs by MTT assay; format: functional, U-87MG ATCC; details: U-87 MG
Procedure, shortened: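 U87 cells grown in DMEM with glutamine, gentamicin and penicillin-streptomycin (37 °C, 95% humidity, 5% CO2) were seeded and then treated with 0.001–100 µM compound for 48–96 h. Readout was MTT. Controls were 0.1% DMSO and 1 µM phenyl arsine oxide. The value is the average concentration reducing viability 50%.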

[7] = Antiproliferative activity against drug-resistant human T98G cells after 48 to 96 hrs by MTT assay; format: functional; procedure, shortened: as §2
[8] = Antiproliferative activity against drug-resistant human A549 cells after 48 to 96 hrs by MTT assay; format: functional
Procedure, shortened: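 A549 cells grown in RPMI with 10% heat-inactivated FBS, 4 mM glutamine and antibiotics at 37 °C under 5% CO2. Compounds came from 100 or 50 mM DMSO stocks and were tested at 0.001–100 µM for 48–96 h. Read-out was MTT. The value is the mean concentration giving 50% viability loss, with varied replicate numbers. Controls were 0.1% DMSO (negative) and 1 µM phenyl arsine oxide (positive).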

[9] = Antiproliferative activity against patient-derived TMZ-sensitive GBM 090909 cells after 48 to 96 hrs by MTT assay; format: functional; details: Homo sapiens
Procedure, shortened: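 Primary GBM neurosphere cultures came from resected patient tumour. Tissue was minced, dissociated with 100 U/mL collagenase in neurobasal medium for 30 min at 37 °C, filtered through 70 µm, spun at 200 × g for 5 min, and grown in ultra-low attachment wells in neurobasal medium with B27. Compounds were applied at 0.001–100 µM for 48–96 h. MTT gave the average 50%-viability concentration.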

[10] = Antiproliferative activity against patient-derived TMZ-resistant GBM 031810 cells over-expressing MGMT after 48 to 96 hrs by MTT assay; format: functional; details: Homo sapiens
[11] = Antiproliferative activity against patient-derived paclitaxel-sensitive NCI-H1993 cells after 48 to 96 hrs by MTT assay; format: functional; details: Homo sapiens
[12] = Antiproliferative activity against patient-derived paclitaxel-resistant NCI-H2073 cells after 48 to 96 hrs by MTT assay; format: functional; details: Homo sapiens
[13] = Antiproliferative activity against human MES-SA cells after 48 to 96 hrs by MTT assay; format: functional
Procedure, shortened: (§3)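 Parent MES-SA and MES-SA/Dx5 uterine sarcoma cells were grown in RPMI-1640 with 10% FBS. The Dx5 line was kept in 500 nM doxorubicin after stepwise selection from 100 nM in twofold steps, about 2 passages per step. MTT assay used 0.001–100 µM compound for 48–96 h, with 0.1% DMSO and 1 µM phenyl arsine oxide controls. The ratio is the Dx5 GI50 divided by the parent GI50.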

[14] = Antiproliferative activity against human MES-SA/Dx5 cells after 48 to 96 hrs by MTT assay; format: functional; procedure, shortened: as §3
NCI-H1993 = test: Potentiation of paclitaxel-induced cytotoxicity against patient-derived paclitaxel-sensitive NCI-H1993 cells assessed as reduction in cell viability up to 100 uM after 96 hrs by Celltiter-Glo luminescent assay; format: functional, cell-based; details: Homo sapiens
Procedure, shortened: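 NCI-H1993 cells were seeded at 4×10^3 per well and grown 24 h. […] Viability was read by CellTiter-Glo luminescence. Predicted additivity was calculated by Bliss independence, Exy = Ex + Ey − ExEy.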

[15] = Inhibition of cap/HCV-mediated translation in mouse Krebs2 cell free extract expressing FF/HCV/Ren mRNA reporter transcript assessed as reduction in luciferase production at 50 uM relative to control; format: functional
Procedure, shortened: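 Krebs-2 translation extracts were programmed with bicistronic FF/HCV/Ren mRNA and incubated with compound at 50 µM or vehicle (0.5% DMSO). Firefly (cap) and Renilla (HCV IRES) luciferase activities were expressed relative to the DMSO control, from 2 independent translation reactions, as mean with error of the mean. Reference inhibitors were 1 µM hippuristanol and 10 µM anisomycin.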

Oryctolagus cuniculus = species: Oryctolagus cuniculus; test: Inhibition of cap/HCV-mediated translation in rabbit reticulocyte lysate expressing FF/HCV/Ren mRNA reporter transcript assessed as reduction in luciferase production at 50 uM after 1 hr relative to control; format: functional
Procedure, shortened: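 Rabbit reticulocyte lysate was programmed with bicistronic FF/HCV/Ren mRNA and incubated with compound (50 µM) or 0.5% DMSO vehicle. Firefly and Renilla luciferase activities were expressed relative to the DMSO control. Two independent translation reactions, reported with error of the mean.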

HeLa S3 [16] = test: Inhibition of translation in human HeLaS3 assessed as increase in eIF2alpha phosphorylation at 50 uM after 1 hr by Western blot analysis; format: functional
Procedure, shortened: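 HeLa S3 cells were exposed to 50 µM compound for 1 h. Extracts were resolved by SDS-PAGE and transferred to PVDF. Western blots were probed for phospho-eIF2α, pan-eIF2α and eEF2.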

HeLa S3 [17] = test: Inhibition of translation in human HeLaS3 assessed as induction of dis-aggregation of polysomes at 50 uM after 1 hr by UV-based […] method; format: functional
Procedure, shortened: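 HeLa S3 cells were exposed to 50 µM compound for 1 h, then analysed by polysome profiling against a DMSO-treated control profile.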

SMILES: O=C1C=C[C@]23CC[N@](Cc4c2sc2ccccc42)[C@H]3C1
- GI50 [1]: 8 µM
- GI50 [2]: 5 µM
- GI50 [3]: 3 µM
- GI50 [4]: 2 µM
- GI50 [5]: 1 µM
- GI50 [6]: 2 µM
- GI50 [7]: 7 µM
- GI50 [8]: 9 µM
- GI50 [9]: 5 µM
- GI50 [10]: 1 µM
- GI50 [11]: 3 µM
- GI50 [12]: 11 µM
- GI50 [13]: 5 µM
- GI50 [14]: 7 µM
- Activity (NCI-H1993): Active
- inhibition at 50 µM [15]: 25%
- inhibition (Oryctolagus cuniculus): 25%
- inhibition (HeLa S3 [16]): Active
- inhibition (HeLa S3 [17]): Active
